These results are taken from ChEMBL document CHEMBL1765049, “Inhibitory properties of 2-substituent-1H-benzimidazole-4-carboxamide derivatives against enteroviruses” (Bioorg Med Chem, 2011).

The test system of one series is Coxsackievirus B3. Kind of series: Antiviral activity against Coxsackievirus B3 infected in african green monkey Vero cells assessed as inhibition of viral growth after 24 hrs by Reed-Muench method. The settings on record: Enterovirus B. The format is functional, organism-based. In a few lines:
(§1)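 Vero cells were seeded and after 24 h exposed to virus for 2 h. Compounds were then added after being dissolved in DMSO and diluted in culture medium. Cell-control and virus-control wells were run alongside. Cytopathic effect was scored once the virus wells exceeded grade 4. The 50% inhibitory concentration of virus growth was calculated by the Reed–Muench method.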

The test system of a further series is Coxsackievirus A16. Briefly: Antiviral activity against Coxsackievirus A16 infected in african green monkey Vero cells assessed as inhibition of viral growth after 24 hrs by Reed-Muench method. It is filed as functional, cell-based. The settings on record: Enterovirus A, Vero, 24 h; read-out: IC50. In outline:
as §1

Series [1] is described as follows: Selectivity index, ratio of TC50 for african green monkey Vero cells to IC50 for Coxsackievirus B3. The settings on record: read-out: Selectivity Index. The format is toxicity, cell-based. In outline: (§2)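 Selectivity index is calculated as TC50 in Vero cells divided by the antiviral IC50 against the named enterovirus. Both values come from the same Vero cytopathic-effect assay, with compounds dissolved in DMSO and diluted in medium.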

Series [2] is described as follows: Cytotoxicity against african green monkey Vero cells. It is filed as cell-based. The settings on record: chlorocebus sabaeus, Vero cells; read-out: TC50 (the source's name). In outline:
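TC50 is the compound concentration killing 50% of Vero cells (inhibiting cell growth by 50%). Compounds were dissolved in DMSO and diluted in medium, then added to seeded Vero cells. Cell wells were examined when cytopathic effect in virus-infected control wells exceeded grade 4.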

Series [3] in a line: Selectivity index, ratio of TC50 for african green monkey Vero cells to IC50 for Coxsackievirus A16. The format is toxicity, cell-based. The settings on record: read-out: Selectivity Index. In a few lines:
as §2

Series [4] is described as follows: Selectivity index, ratio of TC50 for african green monkey Vero cells to IC50 for Human enterovirus 71. It is filed as toxicity, cell-based. Conditions: read-out: Selectivity Index. In a few lines: as §2
Series [5] can be described thus: Selectivity index, ratio of TC50 for african green monkey Vero cells to IC50 for Coxsackievirus B6. The format is toxicity, cell-based. The settings on record: read-out: Selectivity Index. In a few lines:
as §2

Another series deals with Enterovirus A71. Kind of series: Antiviral activity against Human enterovirus 71 infected in african green monkey Vero cells assessed as inhibition of viral growth after 24 hrs by Reed-Muench method. It is filed as functional, organism-based. The settings on record: Enterovirus A. In a few lines:
as §1

In another series the test system is Coxsackievirus B6. Kind of series: Antiviral activity against Coxsackievirus B6 infected in african green monkey Vero cells assessed as inhibition of viral growth after 24 hrs by Reed-Muench method. It is filed as functional, organism-based. Conditions: Enterovirus B. In outline: as §1

Each structure is given as a SMILES string.

One may read the IC50 as the concentration needed to halve the response being measured. For `COc1ccc(-c2nc3c(C(=O)Nc4ccccc4F)cccc3[nH]2)cc1OC`, the IC50 in the series with Coxsackievirus B3 and in the series on Coxsackievirus A16 was 3.5 µM in each case. Moreover, the selectivity ratio in series [1] and in series [3] was 7 in each case. The CC50 in series [2] was 24.5 µM.
Turning to `Cc1csc(NC(=O)c2cccc3[nH]c(-c4ccccn4)nc23)n1`, the IC50 in the series with Coxsackievirus B3 was determined as 1.76 µM. Moreover, the selectivity ratio in series [1] was 10. The CC50 in [2] amounted to 17.7 µM.
For the compound `O=C(N[C@H](CO)[C@H](O)c1ccc([N+](=O)[O-])cc1)c1cccc2[nH]c(-c3cccnc3)nc12`, the 50% inhibitory concentration (IC50) in the series on Coxsackievirus B3 worked out at 28.6 µM. In series [1], the selectivity ratio was 5.2. Besides, the CC50 in series [2] is 148 µM.
With `Cc1csc(NC(=O)c2cccc3[nH]c(-c4cccnc4)nc23)n1`, in the series with Coxsackievirus B3, the IC50 amounted to 16.2 µM. Besides, the selectivity ratio in series [1] was found to be 6.8. Further, in series [2], the CC50 was 111 µM.
Taken in the same sequence, the figures for `O=C(N[C@H](CO)[C@H](O)c1ccc([N+](=O)[O-])cc1)c1cccc2[nH]c(-c3ccncc3)nc12` were 30.2 µM, 4.1 and 123 µM.
On the same counts, the results for `Cc1csc(NC(=O)c2cccc3[nH]c(-c4ccncc4)nc23)n1` are 21.3 µM, 5.2 and 111 µM.
On the same counts, the results for `O=C(Nc1ccccc1F)c1cccc2[nH]c(-c3ccco3)nc12` are 3.3 µM, 7.5 and 25 µM.
Regarding `O=C(N[C@H](CO)[C@H](O)c1ccc([N+](=O)[O-])cc1)c1cccc2[nH]c(-c3ccco3)nc12`, in the series with Coxsackievirus B3, the IC50 was found to be 37.7 µM. In series [1], the selectivity ratio is 4. Besides, the CC50 in series [2] is 152 µM.
On the same counts, the results for `C[C@@H](NC(=O)c1cccc2[nH]c(-c3ccco3)nc12)[C@H](O)c1ccc(Cl)cc1` are 13.4 µM, 12.1 and 162 µM.
On the same counts, the results for `O=C(Nc1ccccc1F)c1cccc2[nH]c(-c3ccc([N+](=O)[O-])o3)nc12` are 25.3 µM, 3 and 75.9 µM.
On the same counts, the results for `O=C(N[C@H](CO)[C@H](O)c1ccc([N+](=O)[O-])cc1)c1cccc2[nH]c(-c3ccc([N+](=O)[O-])o3)nc12` are 22.9 µM, 3 and 68.7 µM.
`C[C@@H](NC(=O)c1cccc2[nH]c(-c3ccc([N+](=O)[O-])o3)nc12)[C@H](O)c1ccc(Cl)cc1`: the IC50 in the series on Coxsackievirus B3 was found to be 16.2 µM. Also, the selectivity ratio in series [1] was found to be 3. Moreover, the CC50 in [2] is 48.6 µM.
On to `COc1ccc(-c2nc3c(C(=O)NCCCO)cccc3[nH]2)cc1OC`, for which the IC50 with Coxsackievirus B3 was 17.2 µM; in the series with Coxsackievirus A16, 20.9 µM; in the series with Enterovirus A71, 20.9 µM; with Coxsackievirus B6, 12.1 µM. Further, the selectivity ratio was 2.7 in series [4], 2.7 in [1], 3.6 in [5] and 2.1 in [3]. Also, in series [2], the CC50 was found to be 46 µM.
For the compound `CCC(CC)NC(=O)c1cccc2[nH]c(-c3ccc(OC)c(OC)c3)nc12`, the 50% inhibitory concentration (IC50) with Coxsackievirus B3 was determined as 0.7 µM; in the series on Coxsackievirus A16, 0.736 µM; with Enterovirus A71, 0.736 µM; in the series with Coxsackievirus B6 it was 0.736 µM. Besides, the selectivity ratio in series [4], in [1], in [5] and in [3] was 3 in each case. The CC50 in [2] worked out at 2.23 µM.
For `COc1ccc(-c2nc3c(C(=O)Nc4ccccc4F)cccc3[nH]2)c(OC)c1OC`, the concentration for half-maximal inhibition (IC50) is 9.8 µM in the series on Coxsackievirus B3 and 16.9 µM in the series on Coxsackievirus A16. The values for the selectivity ratio in [1] and in [3] were 3.9 and 3, respectively. Further, the CC50 in [2] worked out at 37.8 µM.
For `COc1ccc(-c2nc3c(C(=O)N[C@H](CO)[C@H](O)c4ccc([N+](=O)[O-])cc4)cccc3[nH]2)cc1OC`, the 50% inhibitory concentration (IC50) in the series on Coxsackievirus A16 is 8.37 µM. Besides, the CC50 in series [2] was found to be 14.5 µM. In addition, in series [3], the selectivity ratio stood at 1.7.
On the same counts, the results for `COc1ccc(-c2nc3c(C(=O)Nc4c[nH]cn4)cccc3[nH]2)cc1OC` are 102 µM, 306 µM and 3.
Taken in the same sequence, the figures for `COc1ccc(-c2nc3c(C(=O)Nc4nc(C#N)c(C#N)[nH]4)cccc3[nH]2)cc1OC` were 9.98 µM, 43.1 µM and 4.3.
`COc1ccc(-c2nc3c(C(=O)Nc4cnccn4)cccc3[nH]2)cc1OC`: the IC50 in the series on Coxsackievirus A16 came to 32.9 µM. For the same compound, the CC50 in series [2] was found to be 98.8 µM. Also, in series [3], the selectivity ratio was 3.
With `COc1ccc(-c2nc3c(C(=O)Nc4nc5ccccc5[nH]4)cccc3[nH]2)cc1OC`, in the series with Coxsackievirus A16, the 50% inhibitory concentration (IC50) was 9.98 µM. In series [2], the CC50 was 51.8 µM. Besides, the selectivity ratio in [3] was determined as 5.2.
For the compound `COc1ccc(-c2nc3c(C(=O)Nc4ncccc4O)cccc3[nH]2)cc1OC`, the IC50 with Coxsackievirus A16 worked out at 31.7 µM. The CC50 in [2] came to 164 µM. Besides, the selectivity ratio in series [3] came to 5.2.
As for `O=C(Nc1ccccc1F)c1cccc2[nH]c(-c3ccncc3)nc12`, the concentration for half-maximal inhibition (IC50) in the series with Coxsackievirus B3 was found to be 37.2 µM. For the same compound, the selectivity ratio in series [1] worked out at 3. Also, the CC50 in series [2] was found to be 111 µM.
For `O=C(Nc1ccccc1)c1cccc2[nH]c(-c3cccnc3)nc12`, the IC50 in the series with Coxsackievirus B3 stood at 3.72 µM. For the same compound, in series [1], the selectivity ratio turned out to be 9.2. Moreover, the CC50 in [2] was 34.2 µM.
For the compound `NC(=O)c1cccc2[nH]c(-c3cccnc3)nc12`, the IC50 in the series on Coxsackievirus B3 was determined as 26 µM. Besides, the selectivity ratio in [1] stood at 3. Besides, the CC50 in series [2] turned out to be 77.7 µM.
For `O=C(Nc1ccccc1)c1cccc2[nH]c(-c3ccccn3)nc12`, the IC50 with Coxsackievirus B3 came to 0.459 µM. In addition, the selectivity ratio in series [1] stood at 38.9. The CC50 in series [2] came out at 17.9 µM.
With `O=C(NCCO)c1cccc2[nH]c(-c3ccncc3)nc12`, the CC50 in [2] was determined as 498 µM.
Consider `O=C(Nc1ccccc1F)c1cccc2[nH]c(-c3cccnc3)nc12`, for which, in the series on Coxsackievirus B3, the half-maximal inhibitory concentration (IC50) turned out to be 9.73 µM. Also, the selectivity ratio in series [1] was determined as 3.2. Also, the CC50 in [2] was found to be 54.7 µM.
On the same counts, the results for `O=C(NCCO)c1cccc2[nH]c(-c3cccnc3)nc12` are 90.7 µM, 7.5 and 682 µM.
In the case of `NC(=O)c1cccc2[nH]c(-c3ccccn3)nc12`, the half-maximal inhibitory concentration (IC50) in the series on Coxsackievirus B3 turned out to be 30.6 µM. The selectivity ratio in series [1] is 7.3. Further, in [2], the CC50 is 224 µM.
On to `O=C(Nc1ccccc1)c1cccc2[nH]c(-c3ccncc3)nc12`, for which the 50% inhibitory concentration (IC50) in the series on Coxsackievirus B3 was determined as 12.3 µM. Besides, the selectivity ratio in series [1] turned out to be 4. In addition, the CC50 in [2] was 49.8 µM.
Taken in the same sequence, the figures for `O=C(NCCO)c1cccc2[nH]c(-c3ccccn3)nc12` were 131 µM, 4.3 and 568 µM.
On the same counts, the results for `O=C(Nc1ccccc1F)c1cccc2[nH]c(-c3ccccn3)nc12` are 1.63 µM, 28.4 and 54.7 µM.
As for `NC(=O)c1ncn([C@@H]2O[C@H](CO)[C@@H](O)[C@H]2O)n1` [RIBAVIRIN], the concentration for half-maximal inhibition (IC50) came to 1690 µM in the series with Coxsackievirus B3, 4090 µM in the series with Coxsackievirus A16, 2340 µM in the series with Enterovirus A71 and 910 µM in the series with Coxsackievirus B6. In series [2], the CC50 is 8190 µM.
